Results on 2 compounds are retold here after ChEMBL document CHEMBL1149069, “SB-202742, a novel beta-lactamase inhibitor isolated from Spondias mombin” (J Nat Prod, 1994).

pIC50: −log10 of the molar value. ≈ marks a conversion by molar mass, not a printed value. Calls of active or inactive are those of the source. No cut-off for these calls is given here.

For one experiment, the system named is Pseudomonas aeruginosa. The experiment is described as follows: Antimicrobial activity against Pseudomonas aeruginosa 1771P by microtiter method. The class given is functional. In short, it runs like this:
(§1)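 Broth microdilution MIC in Oxoid nutrient broth No. 2. Inoculum was a 1/500 dilution of an overnight broth culture, and plates were incubated overnight at 37°.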

Experiment [1] deals with Staphylococcus epidermidis. Briefly: Antimicrobial activity against Staphylococcus epidermidis NCTC 11047 by microtiter method. The class given is functional. In short, it runs like this: as §1
Experiment [2] in a line: Inhibition of Escherichia coli K-12 beta-lactamase PSE-4 assessed as inhibition of nitrocefin hydrolysis preincubated for 5 mins by microtiter plate assay.
The nature of experiment [3]: Inhibition of Escherichia coli K-12 beta-lactamase OXA1 assessed as inhibition of nitrocefin hydrolysis pre-incubated for 5 mins by microtiter plate assay.
Experiment [4] relates to Staphylococcus aureus. Briefly: Antimicrobial activity against Staphylococcus aureus Oxford by microtiter method. The class given is functional. The method in brief:
as §1

Another experiment concerns Escherichia coli. The experiment is described as follows: Antimicrobial activity against Escherichia coli NCTC-10418 by microtiter method. The class given is functional. The method in brief: as §1
Another experiment concerns Enterococcus faecalis. The experiment is described as follows: Antimicrobial activity against Streptococcus faecalis 1 by microtiter method. Type of experiment: functional. The method in brief:
as §1

A further experiment addresses Beta-lactamase TEM (Escherichia coli, UniProt P62593). Briefly: Inhibition of Escherichia coli JT4 beta-lactamase TEM1 assessed as inhibition of nitrocefin hydrolysis preincubated for 5 mins by microtiter plate assay. The method in brief:
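Inhibitor was pre-incubated with enzyme for 5 min at 37° before each determination. Enzyme classification follows Bush.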

The target in experiment [5] is Beta-lactamase (Staphylococcus aureus) (UniProt P00807). Briefly: Inhibition of Staphylococcus aureus Russell beta-lactamase assessed as inhibition of nitrocefin hydrolysis up to 567 ug/ml pre-incubated for 5 mins by microtiter plate assay. The method in brief: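 Inhibitor was pre-incubated with the enzyme for 5 min at 37°, then hydrolysis of 200 µM nitrocefin was read on a microtiter plate reader. Inhibitor was tested at concentrations up to 567 µg/ml.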

For the next experiment, the system named is Serratia marcescens. The experiment is described as follows: Antimicrobial activity against Serratia marcescens US32 by microtiter method. Type of experiment: functional. The method in brief:
as §1

The next experiment relates to Bacillus subtilis. The experiment is described as follows: Antimicrobial activity against Bacillus subtilis ATCC 6633 by microtiter method. The class given is functional. In short, it runs like this: as §1
The next experiment relates to Proteus mirabilis. The experiment is described as follows: Antimicrobial activity against Proteus mirabilis C977 by microtiter method. Type of experiment: functional. The method in brief: as §1
In the next experiment the test system is Streptococcus pyogenes. Briefly: Antimicrobial activity against Streptococcus pyogenes CN 10 after overnight incubation by Todd Hewitt broth dilution method. Type of experiment: functional. The method in brief: (§2)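 Broth microdilution MIC in Todd Hewitt broth. Inoculum was a 1/500 dilution of an overnight broth culture, and plates were incubated overnight at 37°.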

The target of experiment [6] is Beta-lactamase (Enterobacter cloacae, UniProt P05364). The experiment is described as follows: Inhibition of Enterobacter cloacae P99 beta-lactamase assessed as inhibition of nitrocefin hydrolysis pre-incubated for 5 mins by microtiter plate assay.
A further experiment deals with Streptococcus pneumoniae. The experiment is described as follows: Antimicrobial activity against Streptococcus pneumoniae PU7 after overnight incubation by Todd Hewitt broth dilution method. The class given is functional. In short, it runs like this: as §2
Experiment [7] has as its system Staphylococcus aureus. Briefly: Antimicrobial activity against Staphylococcus aureus Russell by microtiter method. Type of experiment: functional. In short, it runs like this:
as §1

A further experiment concerns Klebsiella pneumoniae. Briefly: Antimicrobial activity against Klebsiella pneumoniae A by microtiter method. Type of experiment: functional. In short, it runs like this:
as §1

Experiment [8] deals with Beta-lactamase (Pseudomonas aeruginosa (strain ATCC 15692 / PAO1 / 1C / PRS 101 / LMG12228), UniProt P24735). Briefly: Inhibition of Pseudomonas aeruginosa A beta-lactamase assessed as inhibition of nitrocefin hydrolysis preincubated for 5 mins by microtiter plate assay.
Experiment [9] relates to Staphylococcus saprophyticus. The experiment is described as follows: Antimicrobial activity against Staphylococcus saprophyticus Fl2 by microtiter method. The class given is functional. The method in brief: as §1
The test system of a further experiment is Enterobacter cloacae. Briefly: Antimicrobial activity against Enterobacter cloacae N1 by microtiter method. The class given is functional. The method in brief: as §1
Experiment [10] concerns Staphylococcus aureus. Briefly: Antimicrobial activity against Staphylococcus aureus Smith by microtiter method. Type of experiment: functional. In short, it runs like this: as §1
Experiment [11] has as its target T1, Beta-lactamase (Proteus mirabilis, UniProt P30897).
T1 sequence (P30897 whole entry): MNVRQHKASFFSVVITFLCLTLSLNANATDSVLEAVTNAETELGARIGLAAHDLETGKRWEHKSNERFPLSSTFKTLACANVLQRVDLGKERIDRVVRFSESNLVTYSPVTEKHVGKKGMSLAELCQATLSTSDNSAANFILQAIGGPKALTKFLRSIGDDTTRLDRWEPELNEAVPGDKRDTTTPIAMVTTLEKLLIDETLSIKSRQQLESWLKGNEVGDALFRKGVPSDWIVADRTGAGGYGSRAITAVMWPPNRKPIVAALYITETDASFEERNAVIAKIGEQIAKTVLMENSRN
Briefly: Inhibition of Proteus mirabilis C889 beta-lactamase assessed as inhibition of nitrocefin hydrolysis preincubated for 5 mins by microtiter plate assay.

Sequence of Beta-lactamase (Staphylococcus aureus) (P00807 whole entry): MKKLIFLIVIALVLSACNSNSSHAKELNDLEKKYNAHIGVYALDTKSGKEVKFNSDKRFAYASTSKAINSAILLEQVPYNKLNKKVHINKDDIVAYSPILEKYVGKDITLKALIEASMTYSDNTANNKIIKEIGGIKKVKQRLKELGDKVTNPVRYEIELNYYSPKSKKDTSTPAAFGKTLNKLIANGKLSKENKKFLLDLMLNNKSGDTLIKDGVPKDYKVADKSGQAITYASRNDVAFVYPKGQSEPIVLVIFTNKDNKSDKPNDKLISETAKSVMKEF
Sequence of Beta-lactamase (Pseudomonas aeruginosa (strain ATCC 15692 / PAO1 / 1C / PRS 101 / LMG12228), UniProt P24735) (P24735 whole entry): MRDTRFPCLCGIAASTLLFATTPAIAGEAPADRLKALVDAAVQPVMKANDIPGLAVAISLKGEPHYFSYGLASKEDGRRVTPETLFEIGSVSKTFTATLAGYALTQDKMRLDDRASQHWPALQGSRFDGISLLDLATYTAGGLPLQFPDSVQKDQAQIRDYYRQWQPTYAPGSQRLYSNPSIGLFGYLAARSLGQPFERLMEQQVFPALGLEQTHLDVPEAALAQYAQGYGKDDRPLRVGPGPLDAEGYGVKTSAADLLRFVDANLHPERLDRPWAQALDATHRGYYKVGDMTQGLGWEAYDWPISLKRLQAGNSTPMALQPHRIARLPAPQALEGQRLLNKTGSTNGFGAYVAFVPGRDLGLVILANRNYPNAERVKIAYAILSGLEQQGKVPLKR
Sequence of Beta-lactamase (Enterobacter cloacae, UniProt P05364) (P05364 whole entry): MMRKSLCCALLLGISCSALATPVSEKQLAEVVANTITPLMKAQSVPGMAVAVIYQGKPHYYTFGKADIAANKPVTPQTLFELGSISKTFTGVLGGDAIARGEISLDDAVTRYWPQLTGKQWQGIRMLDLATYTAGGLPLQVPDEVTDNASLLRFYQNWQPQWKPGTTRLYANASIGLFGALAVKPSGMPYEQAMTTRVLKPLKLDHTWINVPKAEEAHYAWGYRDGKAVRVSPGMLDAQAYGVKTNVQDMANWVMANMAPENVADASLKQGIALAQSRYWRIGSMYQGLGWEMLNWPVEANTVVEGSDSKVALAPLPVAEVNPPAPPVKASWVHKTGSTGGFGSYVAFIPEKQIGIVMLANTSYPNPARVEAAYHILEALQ
Sequence of Beta-lactamase TEM (P62593 whole entry): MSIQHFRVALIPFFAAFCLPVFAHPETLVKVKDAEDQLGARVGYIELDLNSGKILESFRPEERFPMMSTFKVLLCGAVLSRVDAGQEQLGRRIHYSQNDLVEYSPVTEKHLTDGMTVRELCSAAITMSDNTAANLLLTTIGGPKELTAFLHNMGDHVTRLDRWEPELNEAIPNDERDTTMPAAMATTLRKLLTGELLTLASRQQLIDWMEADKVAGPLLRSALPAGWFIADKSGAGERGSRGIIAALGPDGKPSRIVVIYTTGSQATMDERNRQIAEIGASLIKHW

On to `CC/C=C\C/C=C\C/C=C\CCCCCCCc1cccc(O)c1C(=O)O`, for which the MIC against Pseudomonas aeruginosa was over 256 µg/mL; in [1], 2 µg/mL (≈ 5.4 µM); against Staphylococcus aureus [4], 8 µg/mL (≈ 21.6 µM); in the experiment on Escherichia coli it was over 256 µg/mL; against Enterococcus faecalis, 0.25 µg/mL (≈ 0.675 µM); with Serratia marcescens, over 256 µg/mL. In addition, the MIC with Bacillus subtilis is 4 µg/mL (≈ 10.8 µM); with Proteus mirabilis, over 256 µg/mL; in the experiment on Streptococcus pyogenes it was 2 µg/mL (≈ 5.4 µM); with Streptococcus pneumoniae, 2 µg/mL (≈ 5.4 µM); against Staphylococcus aureus [7] it was 32 µg/mL (≈ 86.4 µM); in the experiment with Klebsiella pneumoniae, over 256 µg/mL. In addition, the figures for the minimum inhibitory concentration (MIC) (in experiment [9]; with Enterobacter cloacae; against Staphylococcus aureus [10]) were 2 µg/mL (≈ 5.4 µM), over 256 µg/mL and 2 µg/mL (≈ 5.4 µM), respectively. Besides, the IC50 in experiment [2] worked out at 10.1 µg/mL (≈ 27.3 µM); in experiment [3], 79.7 µg/mL (≈ 215 µM). Also, the negative-log IC50 (pIC50) on Beta-lactamase TEM was 4.87; at Beta-lactamase [6], 4.35; at Beta-lactamase [8] it was 3.96; on Beta-lactamase [11], 3.52. In addition, the outcome in experiment [5] was inactive.

`O=C(O)[C@H]1/C(=C/CO)O[C@@H]2CC(=O)N21` [CLAVULANIC ACID]: in experiment [3], the half-inhibitory concentration (IC50) was determined as 0.35 µg/mL (≈ 1.76 µM).
